Experimental data: ChEMBL document CHEMBL2417451, “Synthesis, antimicrobial and cytotoxic activities of some novel thiazole clubbed 1,3,4-oxadiazoles” (Eur J Med Chem, 2013)
pIC50: −log10 of the molar value. ≈ marks a conversion by molar mass, not a printed value.

Columns and labels:
[1] = system: Candida albicans; assay: Antifungal activity against Candida albicans MTCC 227 by conventional broth microdilution method; assay type: functional
Method in brief: (§1)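 Tube broth microdilution. Compounds were diluted in DMSO from a 2000 μg/mL stock. The primary screen used 500, 250 and 200 μg/mL, and actives were retested at 100, 62.5, 50 and 25 μg/mL. Tubes were incubated overnight. MIC was the lowest concentration with no visible growth (at least 99% inhibition). Clear tubes were subcultured overnight at 37 °C.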

[2] = system: Candida albicans; assay: Ratio of ketoconazole MIC to compound MIC for Candida albicans MTCC 227; assay type: functional
[3] = system: HeLa; assay: Cytotoxicity against human HeLa cells after 24 hrs by MTT assay; assay type: cell-based
Method in brief: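 HeLa cells were grown in MEM with 10% FBS, 1% glutamine and gentamicin under humidified 5% CO2. 1.0 × 10^4 cells were exposed to 1–100 μM compound (0.1% DMSO in medium) for 24 h at 37 °C. MTT at 1 mg/mL was added for 5 h at 37 °C, formazan was dissolved in DMSO, and A540 was read. Run in triplicate; IC50 reported.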

[4] = system: Staphylococcus aureus; assay: Antibacterial activity against Staphylococcus aureus MTCC 96 by conventional broth microdilution method; assay type: functional; method in brief: as §1
[5] = system: Pseudomonas aeruginosa; assay: Antibacterial activity against Pseudomonas aeruginosa MTCC 1688 by conventional broth microdilution method; assay type: functional; method in brief: as §1
[6] = system: Aspergillus clavatus; assay: Antifungal activity against Aspergillus clavatus MTCC 1323 by conventional broth microdilution method; assay type: functional; method in brief: as §1
[7] = system: Streptococcus pyogenes; assay: Antibacterial activity against Streptococcus pyogenes MTCC 442 by conventional broth microdilution method; assay type: functional; method in brief: as §1
[8] = system: Aspergillus niger; assay: Antifungal activity against Aspergillus niger MTCC 282 by conventional broth microdilution method; assay type: functional; method in brief: as §1
[9] = system: Aspergillus niger; assay: Ratio of ketoconazole MIC to compound MIC for Aspergillus niger MTCC 282; assay type: functional
[10] = system: Escherichia coli; assay: Antibacterial activity against Escherichia coli MTCC 443 by conventional broth microdilution method; assay type: functional; method in brief: as §1
[11] = system: Pseudomonas aeruginosa; assay: Ratio of chloramphenicol MIC to compound MIC for Pseudomonas aeruginosa MTCC 1688; assay type: functional
[12] = system: Escherichia coli; assay: Ratio of chloramphenicol MIC to compound MIC for Escherichia coli MTCC 443; assay type: functional
[13] = system: Streptococcus pyogenes; assay: Ratio of chloramphenicol MIC to compound MIC for Streptococcus pyogenes MTCC 442; assay type: functional
[14] = system: Staphylococcus aureus; assay: Ratio of chloramphenicol MIC to compound MIC for Staphylococcus aureus MTCC 96; assay type: functional

Row | SMILES | MIC [1] | Ratio [2] | pIC50 [3] | MIC [4] | MIC [5] | MIC [6] | MIC [7] | MIC [8] | Ratio [9] | MIC [10] | Ratio [11] | Ratio [12] | Ratio [13] | Ratio [14]
1 | COc1ccc(NCn2nc(-c3sc(NC(C)=O)nc3C)oc2=S)cc1 | 25 µg/mL (≈ 63.9 µM) | 2 | 4.01 | 500 µg/mL (≈ 1280 µM) | 500 µg/mL (≈ 1280 µM) | 62.5 µg/mL (≈ 160 µM) | > 1000 µg/mL | 25 µg/mL (≈ 63.9 µM) | 2 | 500 µg/mL (≈ 1280 µM) |  |  |  | 
2 | CC(=O)Nc1nc(C)c(-c2nn(CNc3ccccc3[N+](=O)[O-])c(=S)o2)s1 | 250 µg/mL (≈ 615 µM) |  |  | 100 µg/mL (≈ 246 µM) | 250 µg/mL (≈ 615 µM) | 500 µg/mL (≈ 1230 µM) | 250 µg/mL (≈ 615 µM) | 500 µg/mL (≈ 1230 µM) |  | 500 µg/mL (≈ 1230 µM) |  |  |  | 
3 | CC(=O)Nc1nc(C)c(-c2nn(CNc3cccc([N+](=O)[O-])c3)c(=S)o2)s1 | 500 µg/mL (≈ 1230 µM) |  | < 4.00 | 50 µg/mL (≈ 123 µM) | 50 µg/mL (≈ 123 µM) | 250 µg/mL (≈ 615 µM) | 100 µg/mL (≈ 246 µM) | 100 µg/mL (≈ 246 µM) |  | 50 µg/mL (≈ 123 µM) |  |  |  | 
4 | CC(=O)Nc1nc(C)c(-c2nn(CNc3ccc([N+](=O)[O-])cc3)c(=S)o2)s1 | 500 µg/mL (≈ 1230 µM) |  | 4.02 | 25 µg/mL (≈ 61.5 µM) | 12.5 µg/mL (≈ 30.8 µM) | 100 µg/mL (≈ 246 µM) | 25 µg/mL (≈ 61.5 µM) | 250 µg/mL (≈ 615 µM) |  | 12.5 µg/mL (≈ 30.8 µM) | 4 | 4 | 2 | 2
5 | CC(=O)Nc1nc(C)c(-c2nn(CNc3ccccc3C)c(=S)o2)s1 | 500 µg/mL (≈ 1330 µM) |  |  | 500 µg/mL (≈ 1330 µM) | 100 µg/mL (≈ 266 µM) | 250 µg/mL (≈ 666 µM) | 250 µg/mL (≈ 666 µM) | 500 µg/mL (≈ 1330 µM) |  | 250 µg/mL (≈ 666 µM) |  |  |  | 
6 | CC(=O)Nc1nc(C)c(-c2nn(CNc3cccc(C)c3)c(=S)o2)s1 | 500 µg/mL (≈ 1330 µM) |  |  | 500 µg/mL (≈ 1330 µM) | 500 µg/mL (≈ 1330 µM) | 500 µg/mL (≈ 1330 µM) | 500 µg/mL (≈ 1330 µM) | 500 µg/mL (≈ 1330 µM) |  | 250 µg/mL (≈ 666 µM) |  |  |  | 
7 | CC(=O)Nc1nc(C)c(-c2nn(CNc3ccc(C)cc3)c(=S)o2)s1 | 500 µg/mL (≈ 1330 µM) |  |  | 500 µg/mL (≈ 1330 µM) | > 1000 µg/mL | 250 µg/mL (≈ 666 µM) | > 1000 µg/mL | 250 µg/mL (≈ 666 µM) |  | 500 µg/mL (≈ 1330 µM) |  |  |  | 
8 | CC(=O)Nc1nc(C)c(-c2nn(CNc3ccccc3F)c(=S)o2)s1 | 500 µg/mL (≈ 1320 µM) |  |  | 250 µg/mL (≈ 659 µM) | 500 µg/mL (≈ 1320 µM) | 500 µg/mL (≈ 1320 µM) | 100 µg/mL (≈ 264 µM) | > 1000 µg/mL |  | 250 µg/mL (≈ 659 µM) |  |  |  | 
9 | CC(=O)Nc1nc(C)c(-c2nn(CNc3cccc(F)c3)c(=S)o2)s1 | 500 µg/mL (≈ 1320 µM) |  | < 4.00 | 50 µg/mL (≈ 132 µM) | 50 µg/mL (≈ 132 µM) | > 1000 µg/mL | 100 µg/mL (≈ 264 µM) | 500 µg/mL (≈ 1320 µM) |  | 50 µg/mL (≈ 132 µM) |  |  |  | 
10 | CC(=O)Nc1nc(C)c(-c2nn(CNc3ccc(F)cc3)c(=S)o2)s1 | 500 µg/mL (≈ 1320 µM) |  | < 4.00 | 12.5 µg/mL (≈ 32.9 µM) | 12.5 µg/mL (≈ 32.9 µM) | > 1000 µg/mL | 25 µg/mL (≈ 65.9 µM) | 500 µg/mL (≈ 1320 µM) |  | 12.5 µg/mL (≈ 32.9 µM) | 4 | 4 | 2 | 4
11 | COc1ccccc1NCn1nc(-c2sc(NC(C)=O)nc2C)oc1=S | 500 µg/mL (≈ 1280 µM) |  |  | 500 µg/mL (≈ 1280 µM) | 250 µg/mL (≈ 639 µM) | 250 µg/mL (≈ 639 µM) | > 1000 µg/mL | 250 µg/mL (≈ 639 µM) |  | 500 µg/mL (≈ 1280 µM) |  |  |  | 
12 | COc1cccc(NCn2nc(-c3sc(NC(C)=O)nc3C)oc2=S)c1 | 250 µg/mL (≈ 639 µM) |  |  | > 1000 µg/mL | 500 µg/mL (≈ 1280 µM) | 500 µg/mL (≈ 1280 µM) | 500 µg/mL (≈ 1280 µM) | 100 µg/mL (≈ 255 µM) |  | 500 µg/mL (≈ 1280 µM) |  |  |  | 
13 | O=C(N[C@H](CO)[C@H](O)c1ccc([N+](=O)[O-])cc1)C(Cl)Cl [CHLORAMPHENICOL] |  |  |  | 50 µg/mL (≈ 155 µM) | 50 µg/mL (≈ 155 µM) |  | 50 µg/mL (≈ 155 µM) |  |  | 50 µg/mL (≈ 155 µM) |  |  |  | 
14 | CC(=O)N1CCN(c2ccc(OCC3COC(Cn4ccnc4)(c4ccc(Cl)cc4Cl)O3)cc2)CC1 (stereo unspecified) [KETOCONAZOLE] | 50 µg/mL (≈ 94.1 µM) |  |  |  |  | 50 µg/mL (≈ 94.1 µM) |  | 50 µg/mL (≈ 94.1 µM) |  |  |  |  |  | 
